Runt-SMMHC FRET = blocks binding of human RUNX1 Runt domain to CBFb-SMMHC | Cerulean-Runt/Venus-CBFb-SMMHC FRET ratio 530/480, 1 h | inhibition, % at 20 µM | 0.74% of 220,000 active;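 active = mean inhibition across duplicate retests at 20 µM reaching about 50%, limit read from the data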;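 also: 0% = DMSO wells and 100% = wells with excess untagged CBFb-SMMHC; inhibitors lower the FRET ratio by blocking Runt binding to CBFb-SMMHC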
14-3-3 Bad inh = disrupts binding of bovine 14-3-3 zeta to phospho-Bad peptide | 0.71% of 220,000 active | TR-FRET 14-3-3zeta/Dy647-pBad peptide displacement, 1 h | P63103 | inhibition, % at 21.7 µM;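 active = inhibition above about 70%, limit read from the data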;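 also: 0% = full 14-3-3 plus peptide FRET controls and 100% = background without 14-3-3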
Tb hexokinase = T. brucei hexokinase 1 inhibition; recombinant TbHK1, G6PDH-coupled NADH A340; inhibition, % at 10 µM; 0.11% of 220,000 active;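 active = inhibition of 50% or more in the single-dose primary screen; inactive = inhibition below 50%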
Hck-Nef inh = inhibitors of human Hck kinase activated by Nef. 0.68% of 220,000 active. inhibition, % at 20 µM. Recombinant Hck-YEEI plus Nef, Z-Lyte FRET kinase assay. AID 463187;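 active = Hck-Nef kinase inhibition above about 50%, limit read from the data; inactive = inhibition below that limit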;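 also: 0% = DMSO with Hck plus Nef and 100% = Hck alone without Nef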
Target sequence (P08631 whole entry, looked up): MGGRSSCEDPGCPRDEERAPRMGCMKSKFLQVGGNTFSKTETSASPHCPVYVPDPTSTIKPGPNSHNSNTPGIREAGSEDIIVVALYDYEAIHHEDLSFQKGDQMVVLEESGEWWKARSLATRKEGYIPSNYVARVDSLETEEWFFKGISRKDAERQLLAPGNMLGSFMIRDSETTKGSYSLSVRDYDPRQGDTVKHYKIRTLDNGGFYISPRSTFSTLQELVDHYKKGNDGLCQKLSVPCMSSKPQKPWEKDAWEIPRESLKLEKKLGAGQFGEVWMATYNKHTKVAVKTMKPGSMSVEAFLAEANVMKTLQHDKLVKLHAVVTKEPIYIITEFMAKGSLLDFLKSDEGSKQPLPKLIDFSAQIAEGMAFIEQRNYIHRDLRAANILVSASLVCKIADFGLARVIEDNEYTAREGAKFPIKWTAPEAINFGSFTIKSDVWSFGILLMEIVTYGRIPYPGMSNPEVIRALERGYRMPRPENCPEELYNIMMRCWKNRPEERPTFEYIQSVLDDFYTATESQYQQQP
Runt-CBFb FRET = blocks binding of human RUNX1 Runt domain to CBFb; AID 1496; inhibition, % at 20 µM; 0.46% of 220,000 active; Cerulean-Runt/Venus-CBFb FRET ratio 530/480, 1 h;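 active = inhibition over about 50% at 20 µM in the single-dose screen, limit read from the data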;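 also: 0% = DMSO wells and 100% = excess unlabeled CBFb competitor control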
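Assay system: Cerulean-tagged RUNX1 Runt domain (FRET donor) fusion protein / Amount: 100 nM each of Venus-CBFb and Cerulean-Runt domain / Medium: Tris buffer pH 7.5 with salts and BSA / Also added: Venus-CBFb 100 nM / Schedule: 1 h complex formation plus 1 h compound treatment, room temperature / Signal: FRET fluorescence / Read-out: loss of energy transfer signal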
RanGTP-Imp inh = inhibitors of RanGTP-importin-beta interaction, primary screen, biochemical, FRET, CFP-Ran, YFP-importin-beta, homogeneous; 1.1% of 300,000 active; inhibition, % (concentration not given with the values); AID 2216; cell-free CFP-Ran/YFP-importin-beta FRET ratio;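 active = more than half of the replicate wells show a fall in the fluorescence ratio signal beyond about 16%, limit read from the data, passing the limit was not always enough; inconclusive = exactly half of the replicate wells pass the set limit; inactive = fewer than half of replicates pass the limit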;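 also: 0% = DMSO wells and 100% = Ran loaded with GDP instead of GTP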
Starred values were filed as active, the others as inactive; ? = inconclusive; . = no result shown; + = active, no number. Most compounds without a hit are left out; they make up all but 2.2% or so of the library.

SMILES	Runt-SMMHC FRET	14-3-3 Bad inh	Tb hexokinase	Hck-Nef inh	Runt-CBFb FRET	RanGTP-Imp inh
O=Cc1coc2c(ccc3ccccc32)c1=O	.	.	.	.	.	37.0*
Cc1ccc(S(=O)(=O)NCc2ccccc2)cc1C(=O)NCc1ccccn1	.	.	.	.	.	4.5
CCOc1ccc(S(=O)(=O)NCCC(=O)NCC2(N3CCCCC3)CCCCC2)cc1	.	.	.	.	.	-4.1
Cn1cc(CNC(=O)CC2C(=O)NCCN2CC(C)(C)C)cn1 (stereo not given)	-2.4	-6.7	-3.1	4.6	-3.3	1.3
COc1ccc2nc3c(cc2c1)c(NC(=O)CC(C)C)nn3CC(C)C	.	.	.	.	.	74.3*
COc1ccc(CN(Cc2cccnc2)C(=S)NCCc2ccccc2)cc1OC	-13.0	-8.1	-2.6	0.4	-5.9	-3.7
COc1ccc2nc(Nc3sc4c(c3C(N)=O)CCCC4)sc2c1	67.3*	-6.9	-9.7	5.5	45.2	.
O=C(Nc1ccccn1)N1CCOCC1	2.5	7.0	-6.9	0.5	0.8	-1.9
COc1ccc(C2C(C#N)=C(N)Oc3cc(O)ccc32)cc1C (stereo not given)	.	.	.	.	.	67.1*
CCCCn1c(N)c(N(CCC(C)C)C(=O)c2[nH]c(C)c(C(=O)OCC)c2C)c(=O)[nH]c1=O	.	.	.	.	.	3.7
Cc1sc2nc(CN3CCOCC3)nc(N3CCOCC3)c2c1C	-0.8	73.7*	-1.8	-20.3	0.6	2.1
Cc1sc2nc(CN3CCOCC3)nc(N3CCC(C(N)=O)CC3)c2c1C	.	.	-5.7	2.2	.	2.6
O=C(CN1C(=O)S/C(=C/c2cc(Br)cs2)C1=O)N1CCOCC1	-0.3	-6.4	-4.4	4.4	-0.7	-1.7
CCC(C)Sc1ccc(-c2nc3cnccn3c2NC2CCCCC2)cc1 (stereo not given)	.	.	.	.	.	30.1*
COc1ccc(Nc2ccnc3ccccc23)cc1	-6.7	32.1	7.3	2.1	-0.6	5.0
COC(=O)c1ccc(C2/C(=C(/O)c3ccc4c(c3)CC(C)O4)C(=O)C(=O)N2Cc2ccncc2)cc1 (stereo not given)	.	.	.	.	.	3.6
NSc1nc(N)c2nc(-c3ccccc3)c(-c3ccccc3)nc2n1	69.3*	-15.5	-3.2	20.0	43.1	36.2*
O=C1C=CC(=O)N1c1cccc(-c2ccccc2)c1	73.2*	8.4	8.5	-38.0	38.2	-1.8
Cc1ccc(-n2nc3c(=O)n(CCCC(=O)NCc4ccc(C)o4)nc(C)c3c2C)cc1	.	.	.	.	.	2.8
Cc1ccc(S(=O)(=O)NC(=O)c2cc(C)n(CCCN3CCOCC3)c2C)cc1	24.1	1.2	-4.7	1.3	9.8	60.0*
Cc1cc(NCc2ccco2)nc2cc(O)ccc12	76.4*	15.5	-13.6	14.1	32.5	30.3*
CC(C)C(c1nnnn1CCc1ccccc1)N1CCOCC1 (stereo not given)	3.2	70.5*	-5.8	1.6	-2.6	-1.5
C=CCn1c(=N)c(C#N)cc2c(=O)n3ccccc3nc21	75.1*	-19.5	-9.5	37.0	-1.1	+
CCCCn1nc2cc(C(=O)NCc3cc(C(F)(F)F)cc(C(F)(F)F)c3)ccc2c1OC	-1.7	.	0.6	0.4	-7.2	?
CCn1c(COC(=O)CNC(=O)c2ccccc2)nc2cc(S(=O)(=O)N(C)C)ccc21	.	.	.	.	.	0.2
O=C1NC(=S)N(C(=O)c2ccc(F)cc2)/C1=C/c1cccnc1	-0.2	4.2	0.7	16.0	-1.3	9.8
CC(C)(C)OC(=O)C1C(=O)CC(C)(O)C(C(=O)OC(C)(C)C)C1c1cccnc1 (stereo not given)	-0.7	80.0*	-1.9	-0.7	0.1	?
O=C(Nc1ccc(Cl)cc1)N1CCCC1	4.8	-2.3	2.2	-1.1	-0.1	1.3
O=C(CCc1nc2ccccc2s1)OCC(=O)c1ccc[nH]1	3.3	-12.3	-3.1	13.0	-0.4	-1.5
COc1ccc(-c2cc(=O)oc3cc(OC(=O)C4CCCCC4)c(Cl)cc23)cc1	58.5*	-9.6	33.8	40.0	66.6*	20.7*
